pIC50, pKi: −log10 of the molar value.
What was measured:
[1] = target: Sucrase-isomaltase, intestinal (Rattus norvegicus) (UniProt P23739); assay: Inhibition of rat intestine sucrase using sucrose as substrate at 10 mg/ml incubated for 10 mins prior to substrate addition measured after 40 mins by glucose oxidase colorimetric method
Saccharomyces cerevisiae = assay: Inhibition of yeast type 1 alpha-glucosidase using PNPG as substrate at 10 mg/ml incubated for 10 mins prior to substrate addition measured after 20 mins by spectrophotometry
[2] = target: T1, Sucrase-isomaltase, intestinal (Rattus norvegicus, UniProt P23739); assay: Inhibition of rat intestine sucrase using sucrose as substrate incubated for 10 mins prior to substrate addition measured after 40 mins by glucose oxidase colorimetric method
Method in brief: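 Crude enzyme from centrifuged (12,000 g, 30 min) intestinal supernatant containing both maltase and sucrase. Test compound (1 mg/mL stock, DMSO) preincubated with enzyme at 37 C for 10 min. Substrate in 0.1 M phosphate buffer pH 6.9 (maltose 0.58 mM or sucrose 20 mM) added, then 40 min at 37 C. Quenched at 80 C for 15 min. Released glucose measured by glucose oxidase kit.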

[3] = test system: Radical scavenging activity; assay: Antioxidant activity assessed as DPPH radical scavenging activity at 10 mg/ml after 15 mins by spectrophotometry; type: functional
Method in brief: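 Sample (10 µL at 0.1, 1.0 or 10.0 mg/mL) mixed with 0.1 mM DPPH in methanol (150 µL), kept in the dark at room temperature on a shaker for 15 min. Percentage scavenging = [(A0 − A1)/A0] × 100, with A0 and A1 the absorbance without and with sample.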

[4] = test system: Maltase-glucoamylase, intestinal (Rattus norvegicus); assay: Inhibition of rat intestine maltase using maltose as substrate at 10 mg/ml incubated for 10 mins prior to substrate addition measured after 40 mins by glucose oxidase colorimetric method
[5] = test system: Radical scavenging activity; assay: Antioxidant activity assessed as DPPH radical scavenging activity after 15 mins by spectrophotometry; type: functional
Method in brief: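 Sample (10 µL at 0.1, 1.0 or 10.0 mg/mL) mixed with 0.1 mM DPPH in methanol (150 µL), kept in the dark at room temperature on a shaker for 15 min. Absorbance read at 517 nm. Percentage scavenging = [(A0 − A1)/A0] × 100, with A0 and A1 the absorbance without and with sample.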

[6] = Inhibition of yeast type 1 alpha-glucosidase using PNPG as substrate incubated for 10 mins prior to substrate addition measured after 20 mins by spectrophotometry; design: species or system Saccharomyces cerevisiae
[7] = target: T1, Sucrase-isomaltase, intestinal; assay: Competitive inhibition of rat intestine sucrase using sucrose as substrate by Lineweaver-Burk plot analysis
Method in brief: (§1)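 Same maltase/sucrase reactions, with activity held at 0.45 (maltase) and 0.09 (sucrase) U/mg protein. Inhibitor 0 to 20.4 mM against substrate 1.0 to 20.0 mM. Vmax and Km obtained from Lineweaver–Burk intercepts and slopes. Ki (EI) from a secondary plot of slope versus inhibitor concentration; Ki′ (ESI) from a secondary plot of intercept versus inhibitor concentration.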

[8] = target: T1, Sucrase-isomaltase, intestinal; assay: Non-competitive inhibition of rat intestine sucrase using sucrose as substrate by Lineweaver-Burk plot analysis; method in brief: as §1

T1 sequence (P23739 1-1013 limits assumed): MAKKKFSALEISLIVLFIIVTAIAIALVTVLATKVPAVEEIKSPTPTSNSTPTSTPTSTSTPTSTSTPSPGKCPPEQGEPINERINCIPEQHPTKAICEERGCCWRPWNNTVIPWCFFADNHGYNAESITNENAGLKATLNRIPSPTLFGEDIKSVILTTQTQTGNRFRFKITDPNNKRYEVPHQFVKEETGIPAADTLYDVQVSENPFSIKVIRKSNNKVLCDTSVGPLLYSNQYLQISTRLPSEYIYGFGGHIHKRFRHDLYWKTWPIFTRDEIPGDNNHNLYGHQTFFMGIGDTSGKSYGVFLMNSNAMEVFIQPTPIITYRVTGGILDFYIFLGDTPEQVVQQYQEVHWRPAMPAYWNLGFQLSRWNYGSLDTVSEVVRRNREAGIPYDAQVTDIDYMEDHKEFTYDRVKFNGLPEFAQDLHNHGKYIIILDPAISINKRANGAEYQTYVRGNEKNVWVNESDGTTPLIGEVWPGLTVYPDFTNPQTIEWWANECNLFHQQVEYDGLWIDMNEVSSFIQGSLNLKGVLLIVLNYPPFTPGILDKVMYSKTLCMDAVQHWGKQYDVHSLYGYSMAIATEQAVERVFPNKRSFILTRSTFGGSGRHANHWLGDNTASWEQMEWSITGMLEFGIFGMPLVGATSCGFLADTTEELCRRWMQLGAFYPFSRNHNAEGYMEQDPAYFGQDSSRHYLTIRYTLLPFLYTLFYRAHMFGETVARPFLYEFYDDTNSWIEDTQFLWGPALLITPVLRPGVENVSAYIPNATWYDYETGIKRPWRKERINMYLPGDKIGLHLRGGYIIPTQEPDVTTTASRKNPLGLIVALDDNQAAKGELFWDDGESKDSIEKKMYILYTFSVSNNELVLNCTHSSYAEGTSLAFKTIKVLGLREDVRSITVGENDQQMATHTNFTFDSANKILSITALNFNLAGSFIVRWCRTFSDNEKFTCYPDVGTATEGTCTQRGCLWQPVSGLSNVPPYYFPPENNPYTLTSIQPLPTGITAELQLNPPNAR
T1 sequence (P23739 1014-1841 limits assumed): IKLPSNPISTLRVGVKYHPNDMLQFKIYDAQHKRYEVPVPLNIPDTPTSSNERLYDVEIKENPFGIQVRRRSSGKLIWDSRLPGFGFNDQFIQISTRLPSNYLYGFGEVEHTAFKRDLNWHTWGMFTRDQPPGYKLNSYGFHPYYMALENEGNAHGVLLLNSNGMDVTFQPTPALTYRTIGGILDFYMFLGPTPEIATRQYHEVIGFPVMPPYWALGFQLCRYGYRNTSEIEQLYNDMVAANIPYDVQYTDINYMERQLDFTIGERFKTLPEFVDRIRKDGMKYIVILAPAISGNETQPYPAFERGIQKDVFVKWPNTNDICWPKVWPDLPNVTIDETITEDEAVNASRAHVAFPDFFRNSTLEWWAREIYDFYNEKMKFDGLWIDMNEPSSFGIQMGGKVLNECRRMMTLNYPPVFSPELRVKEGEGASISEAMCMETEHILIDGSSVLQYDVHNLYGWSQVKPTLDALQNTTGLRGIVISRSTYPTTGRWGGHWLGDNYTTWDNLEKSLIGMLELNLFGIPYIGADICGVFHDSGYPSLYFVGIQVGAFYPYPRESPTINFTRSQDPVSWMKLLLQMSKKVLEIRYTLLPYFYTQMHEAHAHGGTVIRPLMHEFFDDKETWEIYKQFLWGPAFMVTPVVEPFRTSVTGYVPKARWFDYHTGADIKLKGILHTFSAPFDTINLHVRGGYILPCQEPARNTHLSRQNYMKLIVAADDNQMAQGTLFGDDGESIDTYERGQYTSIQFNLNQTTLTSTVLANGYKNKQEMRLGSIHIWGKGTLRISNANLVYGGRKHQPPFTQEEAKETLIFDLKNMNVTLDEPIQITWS
Sucrase-isomaltase, intestinal (Rattus norvegicus), sequence (P23739 1-1013 limits assumed): as the sequence (P23739 1-1013 limits assumed) above
Sucrase-isomaltase, intestinal (Rattus norvegicus), sequence (P23739 1014-1841 limits assumed): as the sequence (P23739 1014-1841 limits assumed) above

inhibition [1]	inhibition (Saccharomyces cerevisiae)	pIC50 [2]	SMILES	inhibition [3]	further results
< 30%			COc1cccc(/C=C/C(=O)O[C@H]2C[C@@H](O)[C@H](O)[C@@H](O)[C@H]2O)c1		
< 30%			COc1cccc(/C=C/C(=O)O[C@@H]2C[C@@H](O)[C@H](O)[C@@H](O)[C@H]2O)c1		
	< 30%	3.02	O=C(/C=C/c1ccc(O)c(O)c1)O[C@H]1C[C@@H](O)[C@H](O)[C@@H](O)[C@H]1O	< 50%	
< 30%	< 30%		COc1ccc(/C=C/C(=O)O[C@H]2C[C@@H](O)[C@H](O)[C@@H](O)[C@H]2O)cc1	< 50%	inhibition [4]: < 30%
< 30%			COc1ccccc1/C=C/C(=O)O[C@@H]1C[C@@H](O)[C@H](O)[C@@H](O)[C@H]1O		
	< 30%	4.06	O=C(O)/C=C/c1ccc(O)c(O)c1 [CAFFEIC ACID]		pIC50 [5]: 3.82
< 30%			COc1ccc(/C=C/C(=O)O[C@@H]2C[C@@H](O)[C@H](O)[C@@H](O)[C@H]2O)cc1OC		
	< 30%	4.28	COc1ccc(/C=C/C(=O)O[C@@H]2C[C@@H](O)[C@H](O)[C@@H](O)[C@H]2O)cc1O	< 50%	
	< 30%	4.17	COc1cc(/C=C/C(=O)O[C@@H]2C[C@@H](O)[C@H](O)[C@@H](O)[C@H]2O)ccc1O	< 50%	
< 30%	< 30%		COc1cc(/C=C/C(=O)O[C@@H]2C[C@@H](O)[C@H](O)[C@@H](O)[C@H]2O)cc(OC)c1OC	< 50%	inhibition [4]: < 30%
	< 30%	3.77	COc1cc(/C=C/C(=O)O[C@H]2C[C@@H](O)[C@H](O)[C@@H](O)[C@H]2O)ccc1O	< 50%	
	< 30%	3.09	COc1ccc(/C=C/C(=O)O[C@H]2C[C@@H](O)[C@H](O)[C@@H](O)[C@H]2O)cc1O	< 50%	
< 30%	< 30%		COc1ccc(/C=C/C(=O)O[C@@H]2C[C@@H](O)[C@H](O)[C@@H](O)[C@H]2O)cc1	< 50%	inhibition [4]: < 30%
< 30%			COc1ccc(/C=C/C(=O)O[C@H]2C[C@@H](O)[C@H](O)[C@@H](O)[C@H]2O)cc1OC		
< 30%			COc1ccccc1/C=C/C(=O)O[C@H]1C[C@@H](O)[C@H](O)[C@@H](O)[C@H]1O		
			C[C@H]1O[C@H](O[C@H]2[C@H](O)[C@@H](O)[C@@H](O[C@H]3[C@H](O)[C@@H](O)C(O)O[C@@H]3CO)O[C@@H]2CO)[C@H](O)[C@@H](O)[C@@H]1N[C@H]1C=C(CO)[C@@H](O)[C@H](O)[C@H]1O (stereo partly drawn) [ACARBOSE]		pIC50 [6]: 3.39
			COc1ccc(O)c(C(C)(C)C)c1.COc1ccc(O)cc1C(C)(C)C [BUTYLATED HYDROXYANISOLE]		pIC50 [5]: 7.00
	< 30%	4.36	O=C(/C=C/c1ccc(O)c(O)c1)O[C@@H]1C[C@@H](O)[C@H](O)[C@@H](O)[C@H]1O		pIC50 [5]: 3.96; pKi [7]: 4.65; pKi [8]: 4.32
